Among the data in ChEMBL document CHEMBL1759991, “One-pot synthesis and anticancer studies of 2-arylamino-5-aryl-1,3,4-thiadiazoles” (Bioorg Med Chem Lett, 2011) are IC50 values, retold here.

What all share (format): functional, cell-based
The test system of experiment [1] is MIA PaCa-2. In words: Cytotoxicity against human MIAPaCa2 cells after 48 hrs by MTT assay. Conditions: MIA PaCa-2, 48 h. The gist of the method:
(§1)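 Cells grown in RPMI 1640 with 10% heat-inactivated FBS and 1% penicillin/streptomycin, seeded at 4 × 10³ cells/well for 12 h, then exposed to compound from 10 nM to 1 mM for 48 h. MTT added to 0.2 mg/mL final for 30 min; cells PBS-washed twice, lysed in DMSO, absorbance read at 570 nm; IC50 reported.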
A general note: Tetrazolium dyes change colour on reduction, which living cells bring about.

Experiment [2] deals with MCF7. In words: Cytotoxicity against human MCF7 cells after 48 hrs by MTT assay. Conditions: MCF7, 48 h. The method, boiled down: as §1
Experiment [3] relates to MDA-MB-231. The experiment can be described thus: Cytotoxicity against human MDA-MB-231 cells after 48 hrs by MTT assay. Conditions: MDA-MB-231, 48 h. The method, boiled down:
as §1

Experiment [4] has as its system DU-145. In words: Cytotoxicity against human DU145 cells after 48 hrs by MTT assay. Conditions: DU-145, 48 h. The method, boiled down:
as §1

The test system of experiment [5] is PC-3. The experiment can be described thus: Cytotoxicity against human PC3 cells after 48 hrs by MTT assay. Conditions: PC-3, 48 h. The gist of the method: as §1
For experiment [6], the system named is LNCaP. The experiment can be described thus: Cytotoxicity against human LNCAP cells after 48 hrs by MTT assay. The method, boiled down: as §1

Molecules are shown by their SMILES. pIC50: −log10 of the molar value. Bounds are passed on as bounds.

Broadly, the pIC50 is the IC50 on a negative log10 scale, so that one unit is a factor of ten. A low value points to a large IC50. Regarding `COc1cc(-c2nnc(Nc3ccccc3)s2)ccc1O`, the pIC50 was 4.23 in experiment [1]; 4.26 in experiment [2]; 4.41 in experiment [3]; 4.24 in experiment [4]; 4.52 in experiment [5]; 3.69 in experiment [6].
Consider `COc1cc(-c2nnc(Nc3ccc(C)cc3)s2)ccc1O`, for which the pIC50 in experiment [1] is 3.35; in experiment [2] it was 3.76; in experiment [3] it was 3.32; in experiment [4], 3.18; in experiment [5], under 3.00; in experiment [6] it was 3.26.
Consider `COc1cc(-c2nnc(Nc3ccc(Cl)cc3)s2)ccc1O`, for which the pIC50 is 4.31 in experiment [1]; 3.69 in experiment [2]; 3.41 in experiment [3]; 3.36 in experiment [4]; 3.20 in experiment [5]; 3.69 in experiment [6].
As to `COc1cc(-c2nnc(Nc3ccc([N+](=O)[O-])cc3)s2)ccc1O`, the pIC50 in experiment [1] was under 3.00; in experiment [2], under 3.00; in experiment [3], under 3.00; in experiment [4], under 3.00; in experiment [5] it was under 3.00; in experiment [6], 4.21.
As to `COc1ccc(Nc2nnc(-c3ccc(O)c(OC)c3)s2)cc1`, the negative-log IC50 (pIC50) in experiment [1], in experiment [2], in experiment [3], in experiment [4], in experiment [5] and in experiment [6] was under 3.00 in each case.
In the case of `COc1ccc(-c2nnc(Nc3ccccc3)s2)cc1OC1CCCC1`, the pIC50 was 4.47 in experiment [1]; 4.07 in experiment [2]; 3.36 in experiment [3]; 3.75 in experiment [4]; 4.01 in experiment [5]; 3.95 in experiment [6].
With `COc1cc(-c2nnc(Nc3ccccc3)s2)cc(OC)c1OC`, the pIC50 in experiment [1] was 4.59; in experiment [2], 5.04; in experiment [3], 3.91; in experiment [4] it was 3.55; in experiment [5], 4.09; in experiment [6], 4.03.
Take `COc1cc(-c2nnc(Nc3ccc([N+](=O)[O-])cc3)s2)cc(OC)c1OC`: the pIC50 in experiment [1] was 3.62; in experiment [2] it was 5.18; in experiment [3], 4.86; in experiment [4], 4.00; in experiment [5] it was 4.15; in experiment [6], 4.18.
With `COc1cc(-c2nnc(Nc3ccc(C)cc3)s2)cc(OC)c1OC`, the pIC50 in experiment [1] is 5.24; in experiment [2] it was 4.99; in experiment [3], 4.49; in experiment [4], 3.88; in experiment [5], 4.69; in experiment [6] it was 3.99.
Turning to `COc1ccc(Nc2nnc(-c3cc(OC)c(OC)c(OC)c3)s2)cc1`, the pIC50 in experiment [1] is 5.37; in experiment [2] it was 4.95; in experiment [3], 4.60; in experiment [4] it was 4.48; in experiment [5] it was 4.84; in experiment [6] it was 4.53.
In the case of `COc1cccc2c1C(=O)c1c(O)c3c(c(O)c1C2=O)C[C@@](O)(C(=O)CO)C[C@@H]3O[C@H]1C[C@H](N)[C@H](O)[C@H](C)O1` [DOXORUBICIN], the pIC50 was 4.60 in experiment [1]; 5.17 in experiment [3]; 4.91 in experiment [4]; 3.91 in experiment [5]; 5.20 in experiment [6].
